From ChEMBL document CHEMBL1154626, “Novel, potent, and selective quinoxaline-based 5-HT(3) receptor ligands. 1. Further structure-activity relationships and pharmacological characterization” (J Med Chem, 2009) come the findings set out here.

Calls of active or inactive are those of the source. No cut-off for these calls is given here. Bounds are passed on as bounds.

Assay [1] has as its system Rattus norvegicus. The assay can be described thus: Agonist activity at 5HT3 receptor in Sprague-Dawley rat assessed as induction of bradycardia at 100 ug/kg, iv measured after 5 to 30 mins post-treatment by von Bezold-Jarisch reflex test. Type of assay: functional. The gist of the method:
(§1)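 Urethane-anesthetized rats, compound given iv. Agonism was scored as the compound itself evoking the von Bezold-Jarisch reflex (bradycardia). Antagonism was tested by giving the compound iv 5, 15 or 30 min before phenylbiguanide (PBG) and scoring the reduction of PBG-evoked bradycardia. ED50 is the dose giving half of the maximal bradycardia evoked by the same compound.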

Assay [2] has as its system Rattus norvegicus. Put plainly: Agonist activity at 5HT3 receptor in Sprague-Dawley rat assessed as induction of bradycardia at 10 ug/kg, iv measured after 5 to 30 mins post-treatment by von Bezold-Jarisch reflex test. Type of assay: functional. Put shortly:
as §1

Assay [3] deals with Rattus norvegicus. Put plainly: Antagonist activity at 5HT3 receptor in Sprague-Dawley rat assessed as inhibition of 1-phenylbiguanide-induced bradycardia at 50 ug/kg, iv administered 5 mins before 1-phenylbiguanide challenge measured after 5 to 30 mins post-treatment by von Bezold-Jarisch reflex test. Type of assay: functional. The gist of the method: as §1
In assay [4] the test system is Rattus norvegicus. The assay can be described thus: Antagonist activity at 5HT3 receptor in Sprague-Dawley rat assessed as inhibition of 1-phenylbiguanide-induced bradycardia at 1 ug/kg, iv administered 5 mins before 1-phenylbiguanide challenge measured after 5 to 30 mins post-treatment by von Bezold-Jarisch reflex test. Type of assay: functional, organism-based. Put shortly: as §1

For assay [5], the system named is Rattus norvegicus. Put plainly: Agonist activity at 5HT3 receptor in Sprague-Dawley rat assessed as induction of bradycardia at 50 ug/kg, iv measured after 5 to 30 mins post-treatment by von Bezold-Jarisch reflex test. The class given is functional. Put shortly:
as §1

The target in assay [6] is Muscarinic acetylcholine receptor. The assay can be described thus: Displacement of [3H]QNB from muscarinic receptor in rat cortex.
Assay [7] concerns Rattus norvegicus. Put plainly: Antagonist activity at 5HT3 receptor in Sprague-Dawley rat assessed as inhibition of 1-phenylbiguanide-induced bradycardia at 100 ug/kg, iv administered 5 mins before 1-phenylbiguanide challenge measured after 5 to 30 mins post-treatment by von Bezold-Jarisch reflex test. The class given is functional. Put shortly:
as §1

Assay [8] addresses T1, Adrenergic receptor alpha-1 (Rattus norvegicus, UniProt P15823+P23944+P43140).
T1 sequence (P15823 whole entry): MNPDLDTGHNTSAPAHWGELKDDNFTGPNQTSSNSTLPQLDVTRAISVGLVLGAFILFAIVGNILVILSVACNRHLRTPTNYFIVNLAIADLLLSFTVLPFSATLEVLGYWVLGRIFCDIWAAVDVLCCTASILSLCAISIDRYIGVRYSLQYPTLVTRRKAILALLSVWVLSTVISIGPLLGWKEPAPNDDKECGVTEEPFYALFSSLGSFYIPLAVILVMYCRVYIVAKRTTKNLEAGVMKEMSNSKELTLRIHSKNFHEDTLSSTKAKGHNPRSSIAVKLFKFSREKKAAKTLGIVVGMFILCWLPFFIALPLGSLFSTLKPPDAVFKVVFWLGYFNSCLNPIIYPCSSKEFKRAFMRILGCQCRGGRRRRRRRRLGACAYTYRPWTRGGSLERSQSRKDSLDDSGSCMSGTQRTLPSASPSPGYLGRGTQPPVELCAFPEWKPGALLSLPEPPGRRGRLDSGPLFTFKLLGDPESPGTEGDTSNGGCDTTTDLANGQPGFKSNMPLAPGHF
T1 sequence (P23944 whole entry): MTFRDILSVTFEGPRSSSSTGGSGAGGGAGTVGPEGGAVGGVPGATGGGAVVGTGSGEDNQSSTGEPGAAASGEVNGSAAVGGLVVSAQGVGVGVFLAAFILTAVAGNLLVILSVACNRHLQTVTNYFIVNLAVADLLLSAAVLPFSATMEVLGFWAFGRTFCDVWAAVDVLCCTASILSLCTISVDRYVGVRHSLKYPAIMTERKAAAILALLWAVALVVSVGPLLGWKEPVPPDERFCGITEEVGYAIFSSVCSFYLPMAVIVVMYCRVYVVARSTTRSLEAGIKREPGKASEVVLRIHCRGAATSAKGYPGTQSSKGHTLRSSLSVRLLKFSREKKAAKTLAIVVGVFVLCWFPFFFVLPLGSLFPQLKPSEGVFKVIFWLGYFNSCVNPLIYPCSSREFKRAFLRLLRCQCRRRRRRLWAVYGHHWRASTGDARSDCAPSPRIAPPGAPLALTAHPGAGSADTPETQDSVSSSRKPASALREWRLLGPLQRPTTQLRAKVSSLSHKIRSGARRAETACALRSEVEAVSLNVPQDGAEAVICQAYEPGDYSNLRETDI
T1 sequence (P43140 whole entry): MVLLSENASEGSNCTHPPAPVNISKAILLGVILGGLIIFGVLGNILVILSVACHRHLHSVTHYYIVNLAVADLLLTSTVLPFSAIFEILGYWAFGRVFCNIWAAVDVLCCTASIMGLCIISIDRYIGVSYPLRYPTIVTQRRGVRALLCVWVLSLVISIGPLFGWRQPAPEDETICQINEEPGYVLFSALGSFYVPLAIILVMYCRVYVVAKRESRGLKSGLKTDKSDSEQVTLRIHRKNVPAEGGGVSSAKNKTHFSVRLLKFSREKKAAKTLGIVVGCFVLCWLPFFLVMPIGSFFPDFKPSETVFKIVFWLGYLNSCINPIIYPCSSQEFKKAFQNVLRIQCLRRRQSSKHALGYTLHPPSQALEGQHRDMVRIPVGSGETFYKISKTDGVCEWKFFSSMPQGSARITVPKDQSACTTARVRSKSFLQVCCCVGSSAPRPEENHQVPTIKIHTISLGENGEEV
The assay can be described thus: Displacement of [3H]prazosin from adrenergic alpha1 receptor in rat cortex. A general note: In a radioligand displacement assay an active substance lowers the binding of a labelled ligand.

The test system of assay [9] is Rattus norvegicus. The assay can be described thus: Antagonist activity at 5HT3 receptor in iv dosed Sprague-Dawley rat assessed as inhibition of 1-phenylbiguanide-induced bradycardia administered 5 mins before 1-phenylbiguanide challenge measured after 5 to 30 mins post-treatment by von Bezold-Jarisch reflex test. Type of assay: functional. The gist of the method: as §1

Assay [10] concerns Rattus norvegicus. Put plainly: Antagonist activity at 5HT3 receptor in Sprague-Dawley rat assessed as inhibition of 1-phenylbiguanide-induced bradycardia at 10 ug/kg, iv administered 5 mins before 1-phenylbiguanide challenge measured after 5 to 30 mins post-treatment by von Bezold-Jarisch reflex test. The class given is functional. The gist of the method:
as §1

The subject of assay [11] is Rattus norvegicus. Put plainly: Agonist activity at 5HT3 receptor in Sprague-Dawley rat assessed as induction of bradycardia at 1 ug/kg, iv measured after 5 to 30 mins post-treatment by von Bezold-Jarisch reflex test. Type of assay: functional, organism-based. Put shortly:
as §1

Regarding `Fc1ccc2c(c1)nc(N1CCN(Cc3c[nH]cn3)CC1)c1cccn12`, the Activity in assay [1] was determined as 40%. Further, the outcome in assay [2], in assay [3], in [5], in assay [7] and in assay [10] was Active. Also, the outcome in [4] and in assay [11] was inactive. The Ki in assay [6] and in [8] was above 10 µM each time. For the same molecule, the ID50 in assay [9] is 0.01 mg/kg.
